In ChEMBL document CHEMBL4513216, “Probing the Open Global Health Chemical Diversity Library for Multistage-Active Starting Points for Next-Generation Antimalarials” (ACS Infect Dis, 2020) one finds cytotoxicity data, which are given here for 99 molecules.

The nature of this data set: Toxicity liver stage against HepG2, at 10uM. The format is cell-based. The arrangement: test concentration 10 uM, cell line HepG2-A16-CD81EGFP. To be noted: human, HepG2-A16-CD81EGFP cells; read-out: INHIBITION
In short, it runs like this:
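Uninfected HepG2-A16-CD81EGFP cells, 3 × 10^3 per well, 1536-well, plated on prespotted compound at 10 μM final, parasite-free screening media added to match infected plates; puromycin 10 μM positive, DMSO 0.5% negative; run in parallel with 48 h PbLuc assay at 37 °C, 5% CO2; viability by CellTiter-Glo luminescence, normalized to controls.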
For the molecule `COC(=O)c1ccc2c(-c3ccnc(NCCO)n3)c[nH]c2c1`, the cytotoxicity at 10 µM is -12.8%.
In the case of `Cc1cc(O)cc(=O)n1CCCC(=O)Nc1n[nH]c2ccccc12` it was -10.6%; in that of `COc1ccc(S(=O)(=O)NCC(c2cccn2C)N(C)C)cc1F` (centres undefined), -0.418%; in that of `CC(O)(CNC(=O)c1c(F)cccc1Cl)C1CC1` (centres undefined), -8.87%.
As for `CN(C)CC(=O)N1CCC2(CCN(Cc3cccc(F)c3)CC2)C1`, the cytotoxicity at 10 µM was found to be 1.11%.
In the case of `CN(C)Cc1nnc2n1CCN(Cc1cccnc1)C2`, the cytotoxicity at 10 µM was -0.588%.
On to `CN(C)C(=O)c1nn(C)c2c1CN(Cc1ccoc1)C2`, for which the cytotoxicity at 10 µM is -6.28%.
In the case of `Cc1cnc(C(=O)N2CCCC3(CCN(c4cnn(C)c4)C3=O)C2)cn1` (centres undefined) it was -5.79%.
For the molecule `Cn1cc(N2CCC3(CCCN(C(=O)c4ccnn4C)C3)C2=O)cn1` (centres undefined), the cytotoxicity at 10 µM was -1.55%.
The value for `CN(CC1(C)COC1)C(=O)c1cc(-c2cnn(C)c2)nc2ccccc12` was 0.89%.
`Cc1c[nH]nc1C1CCN(c2cnccn2)C1` (centres undefined): the cytotoxicity at 10 µM turned out to be 5.3%.
As for `O=C(O)c1ccccc1-c1ccc(CN2CCC(CO)CC2)cn1`, the cytotoxicity at 10 µM amounted to 2.45%.
Regarding `CN1CCC(c2nccnc2Nc2cnccn2)CC1`, the cytotoxicity at 10 µM is -4.27%.
The value for `CC(=O)N1CCC(c2cccc(Oc3ccccc3)n2)CC1` was -0.0757%.
In the case of `COCCN1CCCC(c2ncc(C(=O)N(C)C)c(C)n2)C1` (centres undefined) it was -1.21%; in that of `CC(=O)N1CCOC(c2nc(N(C)C)ncc2-c2cccc(F)c2)C1` (centres undefined), -27.5%.
Consider `CC(=O)NCC(=O)N1CCC(c2cncc(Oc3cccnc3)n2)CC1`, for which the cytotoxicity at 10 µM is -19.5%.
On to `CN(Cc1ccc(F)cc1)CC1(O)CCN(C(=O)c2ccn(C)n2)C1` (centres undefined), for which the cytotoxicity at 10 µM is -6.41%.
With `CS(=O)(=O)c1snnc1C1CCCN(Cc2ccncc2)C1` (centres undefined), the cytotoxicity at 10 µM is -11.5%.
The value for `CC1CCCCN1c1nc2c(c(=O)[nH]1)CCN(Cc1ccc(O)cc1)C2` (centres undefined) was 5.74%; that for `CN(CC1(O)CCCN(c2ccccn2)C1)C(=O)Cc1ccsc1` (centres undefined) was -1.11%.
For the molecule `COCc1ccccc1C(=O)NS(=O)(=O)CCCC#N`, the cytotoxicity at 10 µM amounted to 5.24%.
Turning to `Cn1ccc(C(=O)Nc2nccn2Cc2ccccc2Cl)cc1=O`, the cytotoxicity at 10 µM was -1.92%.
The value for `CCC(NC(=O)NCc1nncn1CC)c1ccc(OC)cc1` (centres undefined) was 1.97%; that for `Cc1nn(CC(=O)NCC2(C(N)=O)CCOCC2)c(C)c1Cl` was 2.83%.
In the case of `CC(C)CCC(=O)NC(C#N)CC(C)C` (centres undefined), the cytotoxicity at 10 µM amounted to 2.53%.
As to `Cc1nc(CSc2ccc(C(F)(F)F)cn2)no1`, the cytotoxicity at 10 µM is -3.38%.
As to `Cn1ncc(C(=O)OCC2CCN(c3ccccc3)C2)c1C(F)F` (centres undefined), the cytotoxicity at 10 µM is -5.44%.
Consider `CC(C(=O)Nc1ccnn1C(C)C)N1CCN(Cc2ccon2)CC1` (centres undefined), for which the cytotoxicity at 10 µM stood at 0.72%.
In the case of `NC(=O)NC(=O)Cn1ccc2sccc2c1=O` it was 0.354%; in that of `OC(CN(Cc1ccccc1)Cc1cscn1)c1cccs1` (centres undefined), 4.74%.
On to `COCCCN(Cc1ccncc1)c1cc(C)ncn1`, for which the cytotoxicity at 10 µM worked out at 3.35%.
Turning to `CCCS(=O)(=O)NCC(C)c1ccc(F)c(F)c1` (centres undefined), the cytotoxicity at 10 µM was -6.82%.
For the molecule `CC(C)S(=O)(=O)c1ccccc1C(=O)NCC1Cc2ccccc2O1` (centres undefined), the cytotoxicity at 10 µM was determined as 5.87%.
Turning to `Cc1cc(N2CCC(NCCOc3ccccc3)CC2)nc(C)n1`, the cytotoxicity at 10 µM was -6.11%.
Turning to `Cc1nc(CCNC(C)c2ccc3c(c2)OCCCO3)cs1` (centres undefined), the cytotoxicity at 10 µM came to 3.3%.
The value for `CC(=O)Nc1nc(C(=O)NCCOc2cccc(C)c2)cs1` was -0.794%; that for `CNC(=O)c1ccc(OC)c(NCc2noc(-c3cccs3)n2)c1` was 2.76%.
The value for `CC(CNC(=O)c1c[nH]nn1)Oc1ccccc1Br` (centres undefined) was -0.509%; that for `Cn1cc(N2CCCC(SCc3ccco3)C2=O)cn1` (centres undefined) was 17.3%; that for `CCCC(=O)NCC(=O)NC(c1ccc(Cl)cc1)C(F)(F)F` (centres undefined) was -3.63%.
In the case of `CC(C)c1ccc(NC(=O)c2ncc(C(N)=O)cc2Cl)cc1` it was -1.85%; in that of `COc1ccccc1NC(=O)NCc1cn[nH]c1`, 16.9%.
As for `Cc1ccc(CCCC(=O)N2CCCC(CS(N)(=O)=O)C2)s1` (centres undefined), the cytotoxicity at 10 µM came out at 17.9%.
`COCCC1(CNC(=O)NCC2CN(C)CCN2C)CCC1` (centres undefined): the cytotoxicity at 10 µM was determined as 6.35%.
Take `CC(=O)N1CCCC(C(=O)NCCc2ccc(F)c(Br)c2)C1` (centres undefined): the cytotoxicity at 10 µM came out at 4.64%.
The value for `Cc1nc(Cn2c3c(ccc2=O)CC(N)CC3)cs1` (centres undefined) was 1.88%; that for `COCCN1CCN(S(=O)(=O)C2CC2)Cc2cccnc21` was 4.73%.
Consider `CCOCC1CC2(CCN(C(=O)c3cscn3)CC2)CO1` (centres undefined), for which the cytotoxicity at 10 µM is 2.42%.
For `Cc1ccc(N2CCC3(CCN(C(=O)c4ccsc4)CC3)CC2)nn1`, the cytotoxicity at 10 µM amounted to 2.19%.
In the case of `Cn1cccc1C(=O)N1CCn2cc(CNC(=O)CC3CC3)nc2C1` it was 3.11%; in that of `NC(=O)[C@H]1CCCN(c2nccc(-c3ccncc3)n2)C1`, -5.03%.
Take `CC(C)n1cnnc1CN(C)C1CCCNC1` (centres undefined): the cytotoxicity at 10 µM worked out at 6.9%.
Turning to `COC(=O)C1CCCCN1C(=O)c1cn(C/C=C/c2ccccc2)nn1` (centres undefined), the cytotoxicity at 10 µM was determined as 3.98%.
In the case of `CCn1c(C2CCN(C(=O)c3cc(CC(C)C)no3)CC2)nn(C)c1=O` it was -2.51%; in that of `CCC(CO)N(C/C(C)=C/c1ccco1)Cc1ccco1` (centres undefined), -3.41%; in that of `COCC[C@]1(O)CCN(C(=O)C2CCN(C3CCCC3)CC2)C[C@H]1C`, -0.292%.
For `O=C(NCCc1cccs1)N1CCCC2(CCC(=O)N(C3CC3)C2)C1` (centres undefined), the cytotoxicity at 10 µM was -7.82%.
Take `C[C@@H]1CN(S(=O)(=O)N2CCCC2)C[C@@]1(O)C1CC1`: the cytotoxicity at 10 µM is -5.07%.
As to `N[C@H]1CN(C(=O)c2ccc3[nH]c(CO)nc3c2)C[C@@H]1c1ccccc1`, the cytotoxicity at 10 µM was -1.82%.
The value for `O=S(=O)(Cc1ccccc1Cl)NCCCN1CCCC1` was -4.54%.
`COc1ncc(C2CC(=O)NCc3nc4ccccn4c32)cn1` (centres undefined): the cytotoxicity at 10 µM was -9.75%.
As to `CSCC[C@H](N)C(=O)NCc1cc2n(n1)CCCN(C1CCCCC1)C2`, the cytotoxicity at 10 µM was -15.3%.
Take `O=C(c1cc(COc2ccc3c(c2)OCO3)[nH]n1)N1CCOCC1`: the cytotoxicity at 10 µM was -5.21%.
The value for `COCCCn1ccnc1-c1cnc(OC)nc1` was -13.6%; that for `COc1ccc(Cc2nnc(SC)o2)cc1OC` was -13.8%.
On to `Cc1c(NC(=O)c2noc3c2CCCC3)cnn1C`, for which the cytotoxicity at 10 µM is -5.41%.
In the case of `CC(C)Cc1cc(NC(=O)c2ccccc2)n(C)n1` it was -3.37%; in that of `Cc1cnc(CN(C)C2CCCN(Cc3noc(C4CC4)n3)C2)cn1` (centres undefined), -2.13%; in that of `Cc1cnn(C2CN(CC(=O)NCCc3c[nH]c4ccccc34)C2)c1`, -4.01%.
Turning to `CC(=O)N1CCCN(C(=O)CCc2c(C)nc3ccnn3c2C)CC1`, the cytotoxicity at 10 µM was -3.12%.
Regarding `N#Cc1ccccc1N1CCCN(C(=O)NCc2cc[nH]n2)CC1`, the cytotoxicity at 10 µM is 0.428%.
Take `CC(=O)N(Cc1noc(C2CC2)n1)C1CCN(Cc2ccccn2)C1` (centres undefined): the cytotoxicity at 10 µM is -5.72%.
In the case of `Cc1ccc(Cl)cc1N1CCC(CNC(=O)Cn2cccn2)C1` (centres undefined) it was -6.72%.
The value for `Cc1nccn1CCCC(=O)N1CCCN(c2cccnn2)CC1` was -9.35%; that for `CC(=O)N(Cc1ncc(C)o1)C1CCN(Cc2ccccc2C#N)C1` (centres undefined) was -15.5%.
On to `CC(C)c1nc(C2CCCN(C(=O)c3nccn4ccnc34)C2)no1` (centres undefined), for which the cytotoxicity at 10 µM was -12.7%.
In the case of `CCc1nnc(C2Cc3ccccc3CN2Cc2nc(C)no2)o1` (centres undefined), the cytotoxicity at 10 µM was -7.78%.
`CN(C)c1cc(CNC(=O)c2cccnc2O)ccn1`: the cytotoxicity at 10 µM was -5.26%.
As to `CCOc1ccccc1-c1noc(CN2CCOC(CN(C)C)C2)n1` (centres undefined), the cytotoxicity at 10 µM was -5%.
As for `CC1CN(C)CCN1C(=O)c1ccn(-c2cccc(Cl)c2)n1` (centres undefined), the cytotoxicity at 10 µM was -26.3%.
For `CC(C)C(Sc1nnc(C2CC2)n1C1CC1)C(=O)NCc1cccnc1` (centres undefined), the cytotoxicity at 10 µM was -11.2%.
Regarding `O=C(c1ccc(Cl)c(Cl)c1)N1CCCC(n2cncn2)C1` (centres undefined), the cytotoxicity at 10 µM is -5.16%.
In the case of `Cc1ccc(S(=O)(=O)N2CCOc3ccccc32)cc1C(=O)O` it was -0.524%.
For `CC(C)n1ccnc1CN1CCCN(C(=O)c2cccnc2O)CC1`, the cytotoxicity at 10 µM was 1.74%.
With `CCc1nc(C2CCCN2CCc2ccccn2)no1` (centres undefined), the cytotoxicity at 10 µM was -7.03%.
For the molecule `CCOc1nnc(CN2CCOC(CNc3cccnn3)C2)s1` (centres undefined), the cytotoxicity at 10 µM worked out at 1.82%.
On to `CCn1cnnc1CNC(=O)NC(C)C(C)C` (centres undefined), for which the cytotoxicity at 10 µM was -6.15%.
Consider `CCCN(Cc1cccnc1)C1CC(C)(C)NC(C)(C)C1`, for which the cytotoxicity at 10 µM is -4.47%.
`Cc1cc(C)c(N(CC(O)CNCc2ccco2)S(C)(=O)=O)c(C)c1` (centres undefined): the cytotoxicity at 10 µM was -12.5%.
Turning to `CN(C)[C@@H]1CCN(c2ncc(F)cn2)[C@H]1Cc1cccnc1`, the cytotoxicity at 10 µM worked out at 2.53%.
With `CCOC(=O)CN1CC(c2nc(-c3ccsc3)no2)C1`, the cytotoxicity at 10 µM was -12.3%.
As to `CN(C)CCN1C(=O)CCC12CCCN(C(=O)N(C)C)CC2` (centres undefined), the cytotoxicity at 10 µM amounted to 4.56%.
In the case of `CN1CCOC2(CCCN(C(=O)C3CCCCC3)C2)C1` (centres undefined), the cytotoxicity at 10 µM is -6.66%.
On to `O=C(C1CC1)N1CCC2(CCN2Cc2ccc(F)cc2)C1` (centres undefined), for which the cytotoxicity at 10 µM turned out to be 1.55%.
On to `O=C(c1n[nH]c2c1CN(C1CCOC1)CC2)N1CCOCC1` (centres undefined), for which the cytotoxicity at 10 µM was determined as 4.88%.
In the case of `CN(C)C(=O)CN1C(=O)CCC12CCN(Cc1cccs1)CC2` it was -2.6%; in that of `O=C1CC2(CCN(CC3CCOC3)CC2)c2ccccc2N1CC1CC1` (centres undefined), -9.61%; in that of `O=C(N[C@@H]1C[C@@H]2CC[C@H]1C2)C1(Oc2ccc(Cl)cc2)CCNCC1`, -5.26%.
